{"source": "ChEMBL document CHEMBL3244269", "about": "“Synthesis of carboxyarylindoles and benzofurans as nonsteroidal antiinflammatory agents” (J Med Chem, 1977)", "key": {"[1]": {"tested_on": "Rattus norvegicus", "assay": "Antiinflammatory activity in Wistar rat assessed as inhibition of carrageenan-induced paw edema at 200 mg/kg, po administered 30 mins prior challenge measured after 3 hrs relative to placebo-control", "format": "functional", "method_in_brief": "(§1)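 Fasted male Wistar rats, eight per group, dosed orally with 200 mg/kg as a saline-Tween 80 suspension (10 mL/kg), or placebo. After 30 min, 0.1 cm³ of 1% carrageenan in distilled water was injected into the left hind paw plantar surface. Paw volume was read by mercury displacement then and 3 h later. Mean volume increase was compared with placebo as percent inhibition.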"}, "[2]": {"tested_on": "Rattus norvegicus", "assay": "Toxicity in carrageenan-induced Wistar rat assessed as increase in paw edema at 200 mg/kg, po administered 30 mins prior challenge measured after 3 hrs relative to placebo-control", "format": "organism-based", "parameters": "dose 200 mg/kg, route oral", "conditions": "in vivo", "method_in_brief": "as §1"}}, "data": [{"smiles": "O=C(O)c1cc(-c2cc3c(n2-c2ccccc2)CCc2ccccc2-3)ccc1O", "values": [{"measurement": "inhibition in vivo at 200 mg/kg", "setting": "[1]", "value": 37.5, "unit": "%"}]}, {"smiles": "COC(=O)c1cc(-c2cc3c(o2)CCCC3)ccc1O", "values": [{"measurement": "inhibition in vivo at 200 mg/kg", "setting": "[1]", "value": 9.8, "unit": "%"}, {"measurement": "Activity", "setting": "[2]", "value": "Toxic"}]}, {"smiles": "CC(=O)Oc1ccccc1C(=O)O", "note": "[ASPIRIN]", "values": [{"measurement": "inhibition in vivo at 200 mg/kg", "setting": "[1]", "value": 65.3, "unit": "%"}]}, {"smiles": "CCCCn1c(-c2ccc(O)c(C(=O)O)c2)cc2c1CCCC2", "values": [{"measurement": "inhibition in vivo at 200 mg/kg", "setting": "[1]", "value": 41, "unit": "%"}]}, {"smiles": "O=C(O)c1cc(-c2cc3c(o2)CCCC3)ccc1O", "values": [{"measurement": "inhibition in vivo at 200 mg/kg", "setting": "[1]", "value": 21.5, "unit": "%"}]}, {"smiles": "O=C(O)c1cc(-n2c(-c3ccccc3)cc3c2CCc2ccccc2-3)ccc1O", "note": "[FENDOSAL]", "values": [{"measurement": "inhibition in vivo at 200 mg/kg", "setting": "[1]", "value": 64.2, "unit": "%"}]}, {"smiles": "O=C(O)c1cc(-c2cc3c(n2-c2ccccc2)CCCC3)ccc1O", "values": [{"measurement": "inhibition in vivo at 200 mg/kg", "setting": "[1]", "value": 25.8, "unit": "%"}]}, {"smiles": "O=C(O)c1cc(-n2c(-c3ccccc3)cc3c2CCCC3)ccc1O", "values": [{"measurement": "inhibition in vivo at 200 mg/kg", "setting": "[1]", "value": 64, "unit": "%"}]}, {"smiles": "COC(=O)c1cc(-c2cc3c(n2-c2ccccc2)CCc2ccccc2-3)ccc1O", "values": [{"measurement": "inhibition in vivo at 200 mg/kg", "setting": "[1]", "value": 21.7, "unit": "%"}, {"measurement": "Activity", "setting": "[2]", "value": "Toxic"}]}]}
